One test has as its system K562. The test can be described thus: Antiproliferative activity against human K562 cells after 48 to 72 hrs by trypan blue dye exclusion assay and MTT assay. The class given is functional, cell-based. Background: Formazan colour is commonly taken as a measure of viable cells.
Another test concerns Jurkat. The test can be described thus: Antiproliferative activity against human Jurkat cells after 48 to 72 hrs by trypan blue dye exclusion assay and MTT assay. The test is classed as functional, cell-based.
The nature of test [1]: Antiproliferative activity against human NALM6 cells after 48 to 72 hrs by trypan blue dye exclusion assay and MTT assay. The test is classed as functional, cell-based. The following applies: NALM-6.
A short description of test [2]: Cell cycle arrest in human NALM6 cells assessed as accumulation at subG1 phase at 20 uM after 48 hrs by propidium iodide staining based flow cytometry. The test is classed as functional. Particulars: NALM-6. The procedure, abridged: (§1)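 Nalm6 cells (about 0.75 × 10⁵ cells/ml) were treated at 5, 10 and 20 µM for 48 h, with a DMSO vehicle control. Cells were PBS-washed, treated with RNase (50 µg/ml), stained with propidium iodide and analysed by flow cytometry (488 nm excitation, 560/670 emission). At least 10,000 cells per sample; subG1, G1, S and G2/M fractions scored. Two independent experiments.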
For orientation: Flow cytometry measures light scatter and fluorescence of single cells or particles in a stream.

Another test has as its system NALM-6. The test can be described thus: Induction of cell death in human NALM6 cells assessed as mitochondrial membrane potential depolarization after 48 hrs by JC1 staining based flow cytometry. The class given is functional. A digest of the protocol:
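Nalm6 cells were exposed to 5, 10 and 20 µM for 48 h, then loaded with JC-1 (0.5 µM) at 37°C for 30 min and PBS-washed. Flow cytometry used 488 nm excitation, reading emission at 530/630 and 580/610 nm on 10,000 cells. The ratio of red to green fluorescent cells was reported. 2,4-DNP was the positive control and DMSO the vehicle control.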

Test [3] is described as follows: Cell cycle arrest in human NALM6 cells assessed as change in cell cycle distribution at 5 to 10 uM after 48 hrs by propidium iodide staining based flow cytometry. The class given is functional. Particulars: NALM-6. The procedure, abridged: as §1
A short description of test [4]: Cell cycle arrest in human NALM6 cells assessed as accumulation at G2/M phase at 20 uM after 48 hrs by propidium iodide staining based flow cytometry. The class given is functional. Particulars: NALM-6. A digest of the protocol: as §1
Test [5] is described as follows: Cell cycle arrest in human NALM6 cells assessed as change in cell cycle distribution after 48 hrs by propidium iodide staining based flow cytometry. The class given is functional. Particulars: NALM-6. The procedure, abridged:
as §1

Active and inactive are the calls of the source. No cut-off for these calls is given here. Where only a bound is given, the exact number is not on record here.

Take `COC(=O)c1ccc(C2SCC(=O)N2c2ccc(N3CCN(S(=O)(=O)c4ccccc4)CC3)cn2)c(OC)c1` (stereo not given): the IC50 in the test with K562 is 65.6 µM; in the test with Jurkat, 52.9 µM; in test [1], 48.4 µM.

Take `COC(=O)c1ccc(C2SCC(=O)N2c2ccc(N3CCN(S(=O)(=O)c4cc(Cl)ccc4Cl)CC3)cn2)c(OC)c1` (stereo not given): the IC50 in the test with K562 is over 100 µM; with Jurkat, over 100 µM; in test [1], 27.4 µM.

With `COC(=O)c1ccc(C2SCC(=O)N2c2ccc(N3CCN(Cc4ccc(Cl)c(Cl)c4)CC3)cn2)c(OC)c1` (stereo not given), the IC50 was over 100 µM in the test on K562, 61 µM with Jurkat and over 100 µM in test [1].

For the compound `COC(=O)c1ccc(C2SCC(=O)N2c2ccc(N3CCN(S(=O)(=O)c4ccc([N+](=O)[O-])cc4)CC3)cn2)c(OC)c1` (stereo not given), the IC50 with K562 is 65.2 µM; in the test with Jurkat it was 54 µM; in test [1] it was over 100 µM.

In the case of `COC(=O)c1ccc(C2SCC(=O)N2c2ccc(N3CCN(S(=O)(=O)c4ccc(OC)cc4)CC3)cn2)c(OC)c1` (stereo not given), the values for the IC50 (in the test with K562; in the test with Jurkat; in test [1]) were 54.5 µM, 45.2 µM and 29.4 µM, respectively.

Consider `COC(=O)c1ccc(C2SCC(=O)N2c2ccc(N3CCN(Cc4cc(OC)c(OC)c(OC)c4)CC3)cn2)c(OC)c1` (stereo not given), for which the IC50 in the test with K562 is over 100 µM; in the test on Jurkat, 41 µM; in test [1] it was over 100 µM.

Regarding `COC(=O)c1ccc(C2SCC(=O)N2c2ccc(N3CCN(Cc4cccc([N+](=O)[O-])c4)CC3)cn2)c(OC)c1` (stereo not given), the IC50 with K562 is 68.7 µM; with Jurkat, 37.4 µM; in test [1], over 100 µM.

On to `COC(=O)c1ccc(C2SCC(=O)N2c2ccc(N3CCN(S(=O)(=O)c4c(C)cc(C)cc4C)CC3)cn2)c(OC)c1` (stereo not given), for which the IC50 is 53.5 µM in the test with K562, over 100 µM in the test with Jurkat and over 100 µM in test [1].

For `COC(=O)c1ccc(C2SCC(=O)N2c2ccc(N3CCN(Cc4cccc(C)c4)CC3)cn2)c(OC)c1` (stereo not given), the IC50 is over 100 µM in the test on K562, over 100 µM in the test with Jurkat and 27.3 µM in test [1].

Turning to `COC(=O)c1ccc(C2SCC(=O)N2c2ccc(N3CCN(S(=O)(=O)c4ccc(F)cc4)CC3)cn2)c(OC)c1` (stereo not given), the IC50 in the test with K562 is over 100 µM; in the test on Jurkat it was 78.3 µM; in test [1], over 100 µM.

Regarding `CC(=O)O[C@H]1C(=O)[C@@]2(C)[C@H]([C@H](OC(=O)c3ccccc3)[C@]3(O)C[C@H](OC(=O)[C@H](O)[C@@H](NC(=O)c4ccccc4)c4ccccc4)C(C)=C1C3(C)C)[C@]1(OC(C)=O)CO[C@@H]1C[C@@H]2O` [PACLITAXEL], the IC50 with Jurkat came out at 0.0045 µM; in test [1], 0.0041 µM.

In the case of `COC(=O)c1ccc(C2SCC(=O)N2c2ccc(N3CCNCC3)cn2)c(OC)c1` (stereo not given), the IC50 in the test with K562 worked out at 15.2 µM; in the test on Jurkat, 19.3 µM; in test [1], 9.71 µM. For the same compound, the outcome in test [2], in test [3] and in test [4] was Active. For the same compound, the Activity entry (in the test on NALM-6; in test [5]) was “Dose-dependent effect” throughout.

The IC50 is the concentration at which inhibition is half-maximal. A high value points to weaker potency.

Source of the values: ChEMBL document CHEMBL3259637, “Synthesis and antiproliferative effect of novel 4-thiazolidinone-, pyridine- and piperazine-based conjugates on human leukemic cells” (Eur J Med Chem, 2014).
